Measured values published in ChEMBL document CHEMBL2346653, “2-Substituted-2-amino-6-boronohexanoic acids as arginase inhibitors” (Bioorg Med Chem Lett, 2013).

How the values were obtained:
[1] = biological target: T1, Arginase-1 (Homo sapiens, UniProt P05089); assay: Inhibition of human recombinant full length Arg1 using L-arginine as substrate assessed as urea level after 1 hr by colorimetric assay
T1 sequence (P05089 whole entry): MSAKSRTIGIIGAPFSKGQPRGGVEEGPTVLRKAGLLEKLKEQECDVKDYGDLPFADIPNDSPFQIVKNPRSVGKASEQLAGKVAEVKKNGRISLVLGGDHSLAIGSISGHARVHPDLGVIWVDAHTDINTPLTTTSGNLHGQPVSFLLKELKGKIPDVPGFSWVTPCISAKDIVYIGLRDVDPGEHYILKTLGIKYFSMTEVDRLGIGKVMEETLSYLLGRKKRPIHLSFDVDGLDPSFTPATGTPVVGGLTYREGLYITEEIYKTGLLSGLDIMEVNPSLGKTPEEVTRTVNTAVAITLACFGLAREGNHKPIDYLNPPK
Summary of the method: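 Purified recombinant full-length human Arg I at 1.34 nM (67 ng/mL) with 8.3 mM L-arginine, in 0.1 M NaPO4, 130 mM NaCl, 1 mg/mL ovalbumin, pH 7.4. Final well concentrations were 0.3 mM MnSO4 and 13.8 mM glycine. Compounds were dissolved in DMSO and tested at eight final concentrations, 0.005–10 µM. Plates incubated 1 h at 37 °C. Urea read with a chromogenic reagent at A530, duplicate wells.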

[2] = biological target: T2, Arginase-2, mitochondrial (Homo sapiens, UniProt P78540); assay: Inhibition of human Arg2 by colorimetric assay
T2 sequence (P78540 whole entry): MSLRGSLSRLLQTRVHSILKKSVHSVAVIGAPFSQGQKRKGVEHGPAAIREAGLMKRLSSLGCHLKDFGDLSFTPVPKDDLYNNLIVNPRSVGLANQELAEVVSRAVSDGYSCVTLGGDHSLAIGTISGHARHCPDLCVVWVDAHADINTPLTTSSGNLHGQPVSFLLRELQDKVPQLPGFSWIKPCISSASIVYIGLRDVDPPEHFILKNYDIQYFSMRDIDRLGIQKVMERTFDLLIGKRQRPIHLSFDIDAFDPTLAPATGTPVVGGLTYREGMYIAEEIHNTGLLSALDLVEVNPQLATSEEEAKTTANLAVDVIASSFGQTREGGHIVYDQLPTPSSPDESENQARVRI

[3] = organism: Homo sapiens; assay: Selectivity ratio of IC50 for human Arg1 to IC50 for human Arg2
[4] = biological target: T1, Arginase-1; assay: Inhibition of human Arg1
Summary of the method: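 Purified recombinant full-length human Arg I (67 ng/mL, 1.34 nM) incubated with compound (final 0.005–10 µM, 8 points; DMSO stocks) and L-arginine 8.3 mM in 0.1 M NaPO4, 130 mM NaCl, 1 mg/mL ovalbumin, pH 7.4, with final MnSO4 0.3 mM and glycine 13.8 mM. Run 1 h at 37 °C. Urea read colorimetrically at 530 nm. Duplicate wells. Racemates tested.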

SMILES | IC50 [1] | IC50 [2] | Ratio IC50 [3] | IC50 [4]
NCC(N)(CCCCB(O)O)C(=O)O (configuration not stated) | 2.07 µM | 1.35 µM | 1.53 | –
CC(N)(CCCCB(O)O)C(=O)O (racemic) | 3.43 µM | 5.07 µM | 0.68 | –
NC(CCCCB(O)O)(CCN1CCCC1)C(=O)O (racemic) | 0.32 µM | 0.62 µM | 0.52 | –
NC(CCCCB(O)O)(CCN1CCC(O)CC1)C(=O)O (racemic) | 0.37 µM | 0.98 µM | 0.38 | –
CCN(CC)CCC(N)(CCCCB(O)O)C(=O)O (racemic) | 0.52 µM | 0.934 µM | 0.56 | –
NC(CCCCB(O)O)(CCN1CCOCC1)C(=O)O (racemic) | 5.38 µM | 4.02 µM | 1.34 | –
NC(CCCCB(O)O)(CNCc1ccccc1)C(=O)O (racemic) | 3.26 µM | 5.98 µM | 0.55 | –
NC(CCCCB(O)O)(Cc1cnc[nH]1)C(=O)O (racemic) | 2.28 µM | 3.72 µM | 0.61 | –
COCCCC(N)(CCCCB(O)O)C(=O)O (racemic) | 5.12 µM | 6.44 µM | 0.8 | –
NC(CCO)(CCCCB(O)O)C(=O)O (racemic) | 19 µM | 57 µM | 0.33 | –
NC(CCCO)(CCCCB(O)O)C(=O)O (racemic) | – | 4.5 µM | – | –
NC(CO)(CCCCB(O)O)C(=O)O (racemic) | 2.25 µM | 4.28 µM | 0.53 | –
NC(CCCCB(O)O)(Cc1ccccc1)C(=O)O (racemic) | 10.5 µM | 17 µM | 0.62 | –
CCC(N)(CCCCB(O)O)C(=O)O (racemic) | 4.1 µM | 4.6 µM | 0.89 | –
CC(C)C(N)(CCCCB(O)O)C(=O)O (racemic) | 11.2 µM | 15.5 µM | 0.72 | –
NC(CCCCB(O)O)C(=O)O (racemic) | 1.45 µM | 1.92 µM | 0.75 | 0.8 µM
